Compounds with a hit are over-represented: about 3.5% of the library has one in this group of screens.
MrgX1 allo act: human MrgX1 positive allosteric modulation, primary screen. Q96LB2. MrgX1-HEK293, Fluo-4 calcium flux, FDSS; stronger effect = higher value. B-score at 10 µM. 0.63% of 310,000 active;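 active = plate-corrected calcium response at least 3 library SD above typical, normal starting fluorescence, not activating the receptor alone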;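 also: compound read alongside a low EC10 to EC30 dose of BAM8-22 agonist; peak minus trough fluorescence over baseline measured at the second addition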
Target sequence (Q96LB2 whole entry, looked up): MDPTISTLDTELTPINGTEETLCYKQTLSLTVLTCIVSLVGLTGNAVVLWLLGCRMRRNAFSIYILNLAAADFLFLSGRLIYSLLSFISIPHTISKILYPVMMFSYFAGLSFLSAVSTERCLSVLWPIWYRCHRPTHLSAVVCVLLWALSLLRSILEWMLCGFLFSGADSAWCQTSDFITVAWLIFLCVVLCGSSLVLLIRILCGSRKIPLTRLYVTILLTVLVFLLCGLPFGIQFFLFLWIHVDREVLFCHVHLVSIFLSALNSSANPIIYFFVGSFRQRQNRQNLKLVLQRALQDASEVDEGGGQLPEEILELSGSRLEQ
RGS4 inh: human RGS4 inhibition; P49798; HEK293 M3R/RGS4 inducible, Fluo-4 calcium flux; stronger effect = higher value; triggered by carbachol at its EC20; B-score at 10 µM; 0.45% of 310,000 active; AID 463165;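 active = B-score, a plate-corrected calcium signal, over three deviations above library mean, with baseline fluorescence within five deviations of library mean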;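 also: RGS4 expression induced by doxycycline in cells with stable M3 receptor; B-score is computed from the integrated fluorescence ratio over baseline after carbachol; higher B-score means a larger calcium signal and so more RGS4 inhibition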
Target sequence (P49798 whole entry, looked up): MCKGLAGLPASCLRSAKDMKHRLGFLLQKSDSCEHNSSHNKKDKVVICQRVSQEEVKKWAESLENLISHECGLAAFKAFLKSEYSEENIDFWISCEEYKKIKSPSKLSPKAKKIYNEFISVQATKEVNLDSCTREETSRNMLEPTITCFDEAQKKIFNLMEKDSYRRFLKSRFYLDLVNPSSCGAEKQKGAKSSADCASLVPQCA
RGS4 pot: potentiators or activators of RGS4 | HEK293 M3R/inducible RGS4, carbachol calcium flux Fluo4; stronger effect = lower value | B-score at 10 µM | 0.92% of 310,000 active | AID 463111;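 active = B-score of the integrated calcium signal more than 4 SD below the library mean, with starting fluorescence not abnormally high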;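 also: negative B-score means reduced calcium response which marks RGS4 activation or potentiation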
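test system = M3R-expressing HEK293 line, RGS4 induced by doxycycline | probe or stimulus = carbachol at ECmax as muscarinic agonist stimulus | timing = dye loading 30 min 37 °C, buffer rest 30 min RT | signal = calcium dye Fluo4 fluorescence | evaluation = B score from integrated fluorescence ratio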
MrgX1 antagonist: human MrgX1 receptor antagonism, primary screen; Q96LB2; B-score at 10 µM; AID 588676; 1.3% of 310,000 active; MRGX1-HEK293 calcium flux, Fluo-4, BAM8-22 antagonism; stronger effect = lower value;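 active = calcium-response B-score plate-corrected more than 3 library SD below zero, starting fluorescence within 5 deviations, no agonist response on first addition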;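 also: peak minus trough fluorescence over baseline after final BAM8-22 challenge near maximal dose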
MrgX1 agonist: human MrgX1 receptor agonism, primary screen. Q96LB2. MrgX1-HEK293 cells, Fluo-4 calcium fluorescence, agonist mode; stronger effect = higher value. B-score at 10 µM. 0.44% of 310,000 active. AID 588627;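 active = calcium response B-score plate-corrected fluorescence ratio at least 3 library SD, with starting fluorescence B-score inside 5 SD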
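Material: HEK293 cells stably expressing human MrgX1 receptor | Quantity: 15,000 cells per well | Times: Cells plated overnight, dye loaded 0.5 h 37 °C, 0.5 h room temperature | Measured by: Kinetic Fluo-4 NW fluorescence of intracellular calcium | Control set: Positive and negative controls per plate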
MrgX1 allo conf: reconfirmed allosteric activator of human MrgX1 receptor; shares compounds with MrgX1 allo act; MrgX1-HEK293, Fluo-4 calcium fluorescence, FDSS; 13% of 1,200 active; activation (ratio percentage), % at 10 µM;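 active = ratio at least 3 SD above the weak peptide control, stable starting fluorescence, no direct agonism earlier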;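 also: compound followed by low BAM8-22 agonist challenge near EC20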
HEK293 Ca flux: counter-screen for MrgX1 antagonists: effect in parental HEK293 cells. shares compounds with MrgX1 antagonist. Fluo-4 calcium fluorescence, FDSS. fluorescence ratio F(max-min)/F0 at 10 µM. 2% of 4,000 active. AID 624111;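 active = duplicate-averaged calcium fluorescence ratio at least three times the standard deviation of buffer wells, a nonspecific response in parental cells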
HEK293 Ca counter: counter-screen for MrgX1 allosteric activators: effect in parental HEK293 cells; shares compounds with MrgX1 antagonist; fluorescence ratio F(max-min)/F0 at 10 µM; parental HEK293 calcium flux, Fluo-4 fluorescence ratio; stronger effect = higher value; 0.4% of 4,000 active;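 active = calcium fluorescence ratio, averaged over duplicates, at least 3 SD of the buffer-well ratio, meaning a nonspecific response in receptor-free cells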;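 also: untransfected parental HEK293 lacking MrgX1 used as counterscreen for MrgX1 allosteric activators; fluorescence change taken during the second addition on a kinetic imager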
HEK293 Ca cntr2: MrgX1 activator counter-screen hit in parental HEK293 cells | Fluo-4 calcium fluorescence (FDSS); stronger effect = higher value | 8.7% of 4,000 active | fluorescence ratio F(max-min)/F0 at 10 µM | shares compounds with MrgX1 antagonist;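 active = calcium fluorescence ratio at least three times the spread of buffer wells, meaning a non-specific response in parental cells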
A number is an active result.

O=C(NCCCn1cccn1)C1CCC(=O)N(Cc2cccc(C(F)(F)F)c2)C1 (centres undefined) was read as MrgX1 allo act 7.8, RGS4 inh inactive, RGS4 pot inactive, MrgX1 antagonist inactive, MrgX1 agonist inactive, MrgX1 allo conf inactive, HEK293 Ca flux inactive, HEK293 Ca counter inactive and HEK293 Ca cntr2 inactive.
CC1(C)CC(=O)c2sc(NS(=O)(=O)c3ccc(F)cc3)nc2C1 was read as MrgX1 allo act 31.3, RGS4 inh inactive, RGS4 pot inactive, MrgX1 antagonist inactive, MrgX1 agonist inactive, MrgX1 allo conf 6.6%, HEK293 Ca flux inactive, HEK293 Ca counter inactive and HEK293 Ca cntr2 inactive.
`CCOc1ccc2nc(N(CCN(CC)CC)C(=O)/C=C/c3cccs3)sc2c1` gave MrgX1 allo act inactive, RGS4 inh inactive, RGS4 pot inactive, MrgX1 antagonist inactive and MrgX1 agonist inactive.
`Cc1ccc(-c2csc(NC(=O)c3cccc(C)c3)c2C(=O)O)cc1` gave MrgX1 allo act 6.6, RGS4 inh inactive, RGS4 pot inactive, MrgX1 antagonist inactive, MrgX1 agonist inactive, MrgX1 allo conf inactive, HEK293 Ca flux inactive, HEK293 Ca counter inactive and HEK293 Ca cntr2 inactive.
O=C(NCc1ccccc1)c1cc[n+]([O-])cc1 was read as MrgX1 allo act inactive, RGS4 inh inactive, RGS4 pot inactive, MrgX1 antagonist inactive and MrgX1 agonist inactive.
Cc1ccc(-c2cc(N)n(-c3ccc(C)cc3)n2)cc1 was read as MrgX1 allo act 7.23, RGS4 inh inactive, RGS4 pot inactive, MrgX1 antagonist inactive, MrgX1 agonist inactive, MrgX1 allo conf inactive, HEK293 Ca flux inactive, HEK293 Ca counter inactive and HEK293 Ca cntr2 inactive.
For CC12COC3(C(=O)Nc4ccc(Cl)cc4)CC1CCC32C (centres undefined) the results were MrgX1 allo act 31, RGS4 inh inactive, RGS4 pot inactive, MrgX1 antagonist inactive, MrgX1 agonist inactive, MrgX1 allo conf 8.2%, HEK293 Ca flux inactive, HEK293 Ca counter inactive and HEK293 Ca cntr2 inactive.
For CCOC(=O)c1c(NC(=O)CN2CCOCC2)sc2c1CCCC2 the results were MrgX1 allo act 7.13, RGS4 inh inactive, RGS4 pot inactive, MrgX1 antagonist inactive, MrgX1 agonist inactive, MrgX1 allo conf inactive, HEK293 Ca flux inactive, HEK293 Ca counter inactive and HEK293 Ca cntr2 inactive.
CCOc1ccccc1N1CCN(C(=O)Nc2cccc(Cl)c2)CC1 was read as MrgX1 allo act 11.1, RGS4 inh inactive, RGS4 pot inactive, MrgX1 antagonist inactive, MrgX1 agonist inactive, MrgX1 allo conf inactive, HEK293 Ca flux inactive, HEK293 Ca counter inactive and HEK293 Ca cntr2 inactive.
`Cc1cc(CN(C)C(=O)c2ccc3nc(Cc4ccccc4F)oc3c2)on1` gave MrgX1 allo act inactive, RGS4 inh inactive, RGS4 pot inactive, MrgX1 antagonist inactive and MrgX1 agonist inactive.
For CS(=O)(=O)N(CC(=O)N1CCN(c2cccc(Cl)c2)CC1)c1cccc(F)c1 the results were MrgX1 allo act 8.2, RGS4 inh inactive, RGS4 pot inactive, MrgX1 antagonist inactive, MrgX1 agonist inactive, MrgX1 allo conf inactive, HEK293 Ca flux inactive, HEK293 Ca counter inactive and HEK293 Ca cntr2 inactive.
CC1(C)Cc2ccccc2-c2nnc(SCC(=O)N3CCN(c4ccccc4)CC3)n21 was read as MrgX1 allo act 10, RGS4 inh inactive, RGS4 pot inactive, MrgX1 antagonist inactive, MrgX1 agonist inactive, MrgX1 allo conf 9.3%, HEK293 Ca flux inactive, HEK293 Ca counter inactive and HEK293 Ca cntr2 inactive.

Source: PubChem
